Rows were chosen to be rich in hits. Some 3.4% of all compounds tested hit in one or more screens of this group.
PHOSPHO1 inh: inhibitors of human PHOSPHO1 phosphatase. Q8TCT1. recombinant PHOSPHO1, absorbance phosphatase assay. inhibition, % at 13.3 µM. 290,000 tested, 1.1% active; in the data active means inhibition above about 60%
Wee1 stabilizer: inhibitors of human Wee1 degradation | reporter increase, % at 5 µM | HeLa Luc-Wee1K328M stability, luciferase luminescence; 100% = proteasome inhibitor MG132 effect | AID 1321 | 220,000 tested, 1.2% active | P30291;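 active means activation above the mean of all tested compounds plus 3 SD, set per screening run, cut at about 8.8% in these data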;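 further: cells exposed to compound for 20 h before luminescence read; 0% = DMSO alone and 100% = MG132 at 30 µM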
RanGTP-Impb inh: disruptors of Ran-importin-beta complex formation – biochemical, FRET, CFP-Ran, YFP-importin-beta, homogeneous, primary screen. cell-free CFP-Ran/YFP-importin-beta FRET ratio. 300,000 tested, 1.1% active. inhibition, % (test concentration not listed);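 active means more than half of the replicate wells show a fall in the fluorescence ratio signal beyond about 16%, limit read from the data, passing the limit was not always enough; inconclusive means exactly half of the replicate wells pass the set limit; inactive means fewer than half of replicates pass the limit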;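 further: 0% = DMSO wells and 100% = Ran loaded with GDP instead of GTP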
HMGR II inh: inhibitors of class II HMG-CoA reductase from Enterococcus faecalis; purified E. faecalis HMGR, NADPH absorbance 340 nm kinetic; inhibition, % at 10 µM; 190,000 tested, 0.41% active; AID 1066;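 active means inhibition above a set limit, the median over all tested compounds plus 3 SD, cut at about 9.5% in these data; inconclusive means no clear call, values can overlap the other calls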;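 further: enzyme runs in reverse so mevalonate oxidation gives rising NADPH absorbance; 0% = complete reaction with DMSO and 100% = background rate lacking mevalonate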
Runt-CBFb FRET: Runt domain-CBFb interaction inhibition; Q01196+Q13951; Cerulean-Runt/Venus-CBFb FRET ratio 530/480, 1 h; inhibition, % at 20 µM; 220,000 tested, 0.46% active;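 active means inhibition over about 50% at 20 µM in the single-dose screen, limit read from the data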;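 further: 0% = DMSO wells and 100% = excess unlabeled CBFb competitor control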
Target sequence (Q01196 whole entry, looked up, the tested form may be a part): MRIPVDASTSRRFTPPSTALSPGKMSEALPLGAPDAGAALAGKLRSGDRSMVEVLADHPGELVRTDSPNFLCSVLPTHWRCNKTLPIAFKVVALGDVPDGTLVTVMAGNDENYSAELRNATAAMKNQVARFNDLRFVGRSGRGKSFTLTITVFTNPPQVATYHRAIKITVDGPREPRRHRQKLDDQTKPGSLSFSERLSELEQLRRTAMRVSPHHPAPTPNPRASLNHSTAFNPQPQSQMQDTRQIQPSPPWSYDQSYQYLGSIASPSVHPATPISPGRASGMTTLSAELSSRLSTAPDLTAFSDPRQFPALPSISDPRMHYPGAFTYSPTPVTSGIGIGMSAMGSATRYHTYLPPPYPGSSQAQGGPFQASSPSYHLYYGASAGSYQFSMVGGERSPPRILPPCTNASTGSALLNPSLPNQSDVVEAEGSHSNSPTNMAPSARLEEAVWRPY
Target sequence (Q13951 whole entry, looked up, the tested form may be a part): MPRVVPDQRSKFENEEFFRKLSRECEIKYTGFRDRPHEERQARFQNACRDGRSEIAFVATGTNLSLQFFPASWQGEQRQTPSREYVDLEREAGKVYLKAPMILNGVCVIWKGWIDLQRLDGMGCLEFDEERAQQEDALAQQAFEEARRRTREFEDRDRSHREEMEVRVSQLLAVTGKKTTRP
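Buffer or medium: Tris pH 7.5 buffer with BSA. Assay system: Cerulean-labeled Runt domain protein. Amount: each fluorescent fusion protein 100 nM. Read-out basis: loss of energy transfer signal. Incubation: 1 h compound exposure, room temperature. Probe or stimulus: Venus-CBFb binding partner, 100 nM. Detection: FRET, excitation 422 nm, emission at 530 and 480 nm.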
Runt-SMMHC FRET: Runt domain-CBFb-SMMHC interaction inhibition | Q01196+Q13951 | Cerulean-Runt/Venus-CBFb-SMMHC FRET ratio 530/480, 1 h | inhibition, % at 20 µM | 220,000 tested, 0.74% active;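 active means mean inhibition across duplicate retests at 20 µM reaching about 50%, limit read from the data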;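 further: 0% = DMSO wells and 100% = wells with excess untagged CBFb-SMMHC; inhibitors lower the FRET ratio by blocking Runt binding to CBFb-SMMHC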
YIC FRET counter: counter-screen: alters YIC FRET probe signal; IC50, µM; Purified YIC probe, intramolecular FRET ratio YFP/CFP; shares compounds with RanGTP-Impb inh; 1,000 tested, 40% active;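 active means fitted half-maximal inhibitory concentration no more than tenfold above the top dose tested; inconclusive means flat fit with 30 to 70% activity, or poor fit; inactive means half-maximal concentration beyond tenfold above the top dose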
Active calls of the source: *; ? = inconclusive; nt = not tested or not shown; ! = not confirmed by another sample.

SMILES | PHOSPHO1 inh | Wee1 stabilizer | RanGTP-Impb inh | HMGR II inh | Runt-CBFb FRET | Runt-SMMHC FRET | YIC FRET counter
Cc1ccsc1/C=N\NC(=O)c1n[nH]c2c1CCC2 | -12 | 4 | -3 | 0 | 2 | -2 | nt
N#Cc1c(F)cccc1NCCCn1ccnc1 | nt | nt | 2 | nt | nt | nt | nt
O=C(Cn1cnc(S(=O)(=O)N2CCCCC2)c1)N1CCN(c2ccc([N+](=O)[O-])cc2)CC1 | 1 | nt | 2 | nt | nt | nt | nt
Cc1nn(C)c(N)c1[N+](=O)[O-] | 3 | 1 | -3 | nt | 0 | -8 | nt
Cc1ccc(C(=O)OCc2cc3ccccc3[nH]c2=O)cc1 | -3 | -2 | -2 | 3 | -2 | 2 | nt
Cc1ccc(OCC(=O)NNc2c3ccccc3nc3ccccc23)cc1 | -3 | -2 | 36* | -1 | 5 | 24 | >50
COC(=O)c1cccnc1NC(=S)NNC(=O)c1ccccc1 | 16 | 1 | 27* | -7 | 3 | 0 | >50
CCCCCCP(=O)(O)c1ccccc1 | -56 | 0 | 0 | -1 | -2 | 3 | nt
O=C(c1cc(-c2ccccc2)nc2ccccc12)N1CCCC1 | 14 | nt | -3 | nt | nt | nt | nt
CCOC(=O)CNC(=O)C1CCCN(c2ncccn2)C1 (centres undefined) | -9 | -2 | 21* | -4 | 0 | -1 | >50
CC(=O)N(c1ccc2oc(=O)sc2c1)S(=O)(=O)c1ccc(C(=O)O)cc1 | 2 | nt | 1 | nt | nt | nt | nt
CCOc1ccc(OCc2ccc(C(=O)N(CC)CC)cc2)cc1 | 6 | 3 | 21* | -2 | -3 | -3 | >50
CC(NC(=O)/C(C#N)=C/c1ccc(N2CCOCC2)cc1)c1ccccc1 (centres undefined) | 22 | nt | 31* | nt | nt | nt | 11*
COc1ccc(OC)c(S(=O)(=O)N2CCC(C(=O)NC3CCCCC3)CC2)c1 | 19 | nt | ? | nt | nt | nt | nt
CCOC(=O)C(=O)Nc1cc(C(=O)OC)cc(C(=O)OC)c1 | 17 | -2 | 16* | 2 | -1 | 3 | >50
COC(=O)c1cc(C(=O)OC)[nH]n1 | 24 | -2 | 20* | -2 | 2 | -3 | >50
O=C(c1ccc(F)cc1)c1cc2ccc(O)cc2oc1=O | 33 | nt | 37* | nt | nt | nt | 13*
O=C(/C=C/c1ccc[nH]1)c1ccccc1 | 12 | -2 | 23* | -9 | 25 | 11 | 32*
CCCCN1Cc2cc(C(=O)c3cc(F)ccc3O)cnc2NC1=O | 7 | -3 | nt | 2 | -1 | 8 | nt
Cc1ccc(S(=O)(=O)CC(=O)N(CCCN(C)C)c2nc3ccc(C)cc3s2)cc1 | nt | nt | 21* | nt | nt | nt | >50
CCOC(=O)c1cc2c(=O)n3cccc(C)c3nc2n(Cc2cccnc2)c1=N | nt | 3 | nt | nt | nt | nt | nt
COCc1cc(C)n(CC(=O)Nc2ccccc2OC)c(=O)c1C#N | -8 | -2 | ? | -5 | 1 | -1 | nt
Cc1ccc(NC2=CC(=O)CC(C)(C)C2)cc1F | 2 | nt | 5 | nt | nt | nt | nt
CC(C)CCNC(=O)NC(=O)COc1ncnc2sccc12 | 26 | 3 | ? | -3 | -1 | 1 | nt
O=C(Cc1n[nH]c(=O)c2ccccc12)NCc1ccccn1 | -12 | -2 | 23* | 10* | 1 | 4 | >50
SMILES | PHOSPHO1 inh | Wee1 stabilizer | RanGTP-Impb inh | HMGR II inh | Runt-CBFb FRET | Runt-SMMHC FRET | YIC FRET counter
COC(=O)[C@@H]1[C@H]2C[C@H]3c4[nH]c5ccccc5c4CCN3C[C@@H]2CC[C@@H]1O | 5 | nt | 26*! | nt | nt | nt | >50
O=C(COc1ccc(Br)cc1Cl)NC(=S)N1CCc2ccccc21 | -6 | -1 | 0 | -2 | 4 | 6 | nt
CCCCCN(C(=O)CN(C)Cc1ccc(OC)cc1OC)c1c(N)n(CCCC)c(=O)[nH]c1=O | 13 | -3 | 20* | -2 | 2 | 4 | >50
CCCc1n(CC(O)COCc2ccccc2)c2ccccc2[n+]1C (centres undefined) | -135 | -1 | 35* | 1 | -8 | 13 | >50
N#Cc1c(-c2ccc3c(c2)OCO3)ccn2nc(-c3cccc(C(F)(F)F)c3)nc12 | 3 | -2 | 20* | 1 | -6 | 30 | 22*
COc1ccccc1C(=O)Nc1ccc(NC(=O)C2CCCCC2)nc1 | 19 | nt | 2 | nt | nt | nt | nt
COc1ccc(CC(=O)NCCS(=O)(=O)N2CCN(c3ccc(F)cc3)CC2)cc1OC | 43 | nt | 2 | nt | nt | nt | nt
Cc1ccc(NS(=O)(=O)c2cc(NC(=O)c3cc4c(s3)CCCC4)ccc2C)c(C)c1 | -10 | 6 | -6 | -1 | -1 | 0 | nt
NNc1nnc2c3cc(F)ccc3n(CCc3ccccc3)c2n1 | nt | nt | 5 | nt | nt | nt | nt
CS(=O)(=O)c1nsc2nc(=O)c(/C=C3\C=Nc4ccccc43)c(N)n12 | 1 | 0 | 25* | 1 | 29 | 73* | 20*
CCN(Cc1ccccc1)C(=O)CN1C(=O)NC(CC)(c2ccc(F)cc2)C1=O (centres undefined) | 23 | nt | 23* | nt | nt | nt | >50
O=C(O)COc1ccc(F)cc1Br | 8 | -2 | 25* | nt | 1 | 0 | >50
CC(=O)N1CCC(N(CCN2CCOCC2)C(=O)Nc2ccc(Cl)c(Cl)c2)CC1 | nt | -1 | 19* | nt | nt | nt | >50
CS(=O)(=O)N(CC(=O)NCCSCc1ccco1)c1ccc(Cl)cc1 | 28 | 3 | 16* | 5 | 3 | -1 | >50
Cc1c(NC(=S)NC(=O)c2cc3ccccc3o2)cccc1C(=O)O | 18 | nt | -5 | nt | nt | nt | nt
O=c1cc(CN2CCN(S(=O)(=O)c3ccc4c(c3)OCCO4)CC2)c2ccc(O)cc2o1 | -2 | 3 | 46* | -6 | 102* | 102* | 6.9*
COCC(=O)OC/C(O)=C(\C#N)c1nc2ccccc2[nH]1 | 1 | -1 | 6 | nt | 3 | 7 | nt
CN(C)c1nc(-c2ccccc2)cc(C(F)(F)F)c1C#N | 6 | 2 | 29* | -2 | 38 | 95* | 10*
Cc1ccc([N+](=O)[O-])cc1NC(=O)CCCOc1ccccc1 | 45 | -1 | -4 | -3 | -1 | -5 | nt
Cc1ccc(-c2nc(C#N)c(N3CCC(C(N)=O)CC3)o2)cc1 | 32 | nt | 1 | nt | nt | nt | nt
OCCNc1nc(-c2ccccc2)c2cc(Br)ccc2n1 | 24 | nt | 10 | nt | nt | nt | nt
CC#CC(=O)N1CCC(C(=O)Nc2ccc(Oc3ccccc3)nc2)CC1 | 43 | nt | 18* | nt | nt | nt | >50
